Compound activity from PubChem.
Yeast lifespan up: compounds extending yeast replicative lifespan, primary screen, S. cerevisiae, OD615; S. cerevisiae growth with nicotinamide; deaD strain in restrictive glucose medium; inhibition of the nicotinamide effect, % at 10 µM; 0.68% of 130,000 active;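 active = inhibition above a set limit, placed 3 SD over the median of all compounds, cut at about 26% in these data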
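Test system – modified budding yeast, DeaD strain · Compound – single dose 10 µM compound, 0.25% DMSO · Times – culture preincubation 4 h, compound exposure 48 h, both 30 °C · Detection – optical density (absorbance) at 615 nm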
BB579 growth dn: growth inhibitors of yeast BB579 in restrictive medium, primary screen, yeast lifespan-shortening project, S. cerevisiae | inhibition, % at 10 µM | AID 804, 2007 | 0.51% of 140,000 active | OD615, 48 h;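 active = inhibition above a set limit, 3 SD over the mean compound inhibition, cut at about 44% in these data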
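Test system: Saccharomyces cerevisiae DeaD strain BB579, replicative lifespan model yeast | Buffer or medium: Restrictive CSMM-D medium | Doses: One dose, 10 µM compound with 0.25% DMSO | Incubation: 48 h exposure, 30 °C | Detection: Culture absorbance at 615 nm | Control set: Amphotericin B at 10 µg/mL as positive control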
RAM inhibit: inhibitors of the yeast RAM network, primary screen, dse1pr::URA3 reporter, 5-FOA selection. S. cerevisiae dse1pr::URA3 reporter, 5-FOA growth OD615, 2 d; analog-sensitive cbk1-as2 kinase mutant strain. inhibition, % at 50 µM. 1.8% of 190,000 active;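 active = inhibition above a set limit, 3 SD over mean compound inhibition, cut at about 8.4% in these data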;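 also: inhibition rescues growth on 5-FOA so higher OD means more RAM inhibition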
sdo1 growth: growth rescue of sdo1-depleted yeast, primary screen, S. cerevisiae, bone marrow failure model; z-score at 10 µM; AID 817, 2007; 0.21% of 140,000 active; S. cerevisiae sdo1-depleted JHY4D growth rescue, OD600 30 h; hits give high values; pdr5 snq2 efflux-pump mutant strain;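 active = z-score above 3 at both the 24 hr and the 30 hr optical density reads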
Large screens that a line does not name were inactive. Rows were chosen to be rich in hits. Some 2.7% of all compounds tested hit in one or more screens of this group.

CCN(CC)S(=O)(=O)c1cccc(NC(=O)c2ccc(C#N)cc2)c1	none (no result: Yeast lifespan up, BB579 growth dn, sdo1 growth)
CC1CCCC(C)N1C(=C(Cl)Cl)C(=C1SCCS1)[N+](=O)[O-] (stereo not drawn)	RAM inhibit 8.8 (no result: Yeast lifespan up, BB579 growth dn, sdo1 growth)
COCCn1c(SCC(=O)Nc2cccc(C(=O)OC)c2)nc2ccccc2c1=O	RAM inhibit 8.8
O=C(NCCc1ccc(Cl)cc1)c1nnc(Cc2ccc(Cl)cc2)o1	none
CC(=O)c1ccc(NC(=O)C(C)OC(=O)c2ccc(NS(=O)(=O)c3ccc(F)c(F)c3)cc2)cc1 (stereo not drawn)	RAM inhibit 9.2
S=C1SCN(Cc2cccnc2)CN1Cc1ccccc1	none (no result: Yeast lifespan up, BB579 growth dn, sdo1 growth)
O=C(Cc1ccccc1)N/N=C/c1ccc(-c2ccc([N+](=O)[O-])cc2)o1	none
CN(C)C(=O)c1cc(C(=O)c2ccccc2Cl)c[nH]1	none (no result: Yeast lifespan up, BB579 growth dn, sdo1 growth)
COc1ccc(CCn2c(N)c(S(=O)(=O)c3cccs3)c3nc4ccccc4nc32)cc1OC	RAM inhibit 8.4
COc1ccccc1NC(=O)C(=O)N(c1cccnc1)C(C(=O)NC(C)(C)C)c1ccccc1F (stereo not drawn)	none (no result: Yeast lifespan up, BB579 growth dn, sdo1 growth)
Cc1ccc2[nH]c3c(c2c1)CCc1cn[nH]c1-3	BB579 growth dn 91.9
Cc1cc(NN)nc2ccc(Cl)cc12	none (no result: Yeast lifespan up, BB579 growth dn, sdo1 growth)
CCC(=O)NC(c1ccc(C)cc1)c1cc([N+](=O)[O-])c2cccnc2c1O (stereo not drawn)	BB579 growth dn 85
O=C1ON=C(c2ccccc2)/C1=C/c1ccco1	none (no result: Yeast lifespan up, BB579 growth dn, sdo1 growth)
COC(=O)c1cc2occc2n1Cc1nc(-c2cccc(Cl)c2)oc1C	RAM inhibit 11
O=S(=O)(NCC1CCCO1)c1ccc(Br)s1 (stereo not drawn)	none
CC(C)N1CCN(Cc2cccn2-c2ccccn2)CC1CCO (stereo not drawn)	none (no result: Yeast lifespan up, BB579 growth dn, sdo1 growth)
Cc1ccc(C(=O)/C=C/c2c[nH]c3ccccc23)cc1	none
NC(=O)CSc1nnc(-c2ccc(S(=O)(=O)N3CCCC3)cc2)o1	none (no result: Yeast lifespan up)
CCCc1cc(NCc2ccccn2)n2c(nc3ccccc32)c1C#N	RAM inhibit 11 (no result: Yeast lifespan up, BB579 growth dn, sdo1 growth)
CCCN(CCC)C(=O)CC(c1ccccc1)c1cc(Br)ccc1O (stereo not drawn)	RAM inhibit 9.2
CC(C)N1CCN(Cc2ccoc2)CC1CCO (stereo not drawn)	none (no result: Yeast lifespan up, BB579 growth dn, sdo1 growth)
Cc1oc(C(C)(C)C)cc1C(=O)Nc1cccc(/C=C/C(=O)O)c1	RAM inhibit 8.4
Cc1cccc(N2CCN(C(=O)C3(S(=O)(=O)c4ccc(Cl)cc4)CC3)CC2)c1C	RAM inhibit 8.6 (no result: Yeast lifespan up, BB579 growth dn, sdo1 growth)
CCCCC(=O)N(c1ccc(C(=O)O)cc1)c1nc(-c2ccc(Cl)cc2)c(CC)s1	none (no result: Yeast lifespan up, BB579 growth dn, sdo1 growth)
O=C(OCc1cccc(F)c1)c1ccc2c(c1)-c1ccccc1C2=O	none
Nc1nc(SCC(=O)Nc2ccc([N+](=O)[O-])cc2)n[nH]1	none (no result: Yeast lifespan up, BB579 growth dn, sdo1 growth)
O=C(c1ccccc1)c1nc2ccccc2n(CCCn2c(=O)c(C(=O)c3ccccc3)nc3ccccc32)c1=O	RAM inhibit 9.6
COc1ccc(CCn2c(-c3ccccc3)nc3c(c(=O)c4ccccc4n3C)c2=O)cc1	Yeast lifespan up 31
Cc1ccsc1/C=C1\SC(=S)N(CC2CCCO2)C1=O (stereo not drawn)	none (no result: Yeast lifespan up, BB579 growth dn, sdo1 growth)
C=CCN(CC=C)CC(O)CN(c1cc([N+](=O)[O-])ccc1OC)S(=O)(=O)c1ccccc1 (stereo not drawn)	none
Cc1ccc(SCCC(=O)OCC(=O)NCC2CCCCC2)cc1	none (no result: Yeast lifespan up, BB579 growth dn, sdo1 growth)
CCOC(=O)C1=C(Cc2ccc(C)cc2)C(=O)c2ccccc2C1=O	RAM inhibit 9.6
CCOC(=O)CN1C(=O)N[C@H](c2ccc(Br)cc2)C(C(C)=O)=C1C	Yeast lifespan up 46
COC(=O)CC1=NN(c2ccccc2)C(=O)/C1=C\c1ccc(OC)cc1	Yeast lifespan up 53, RAM inhibit 9.5
CCOc1ccc(/C=C/C(=O)c2ccc(-c3ccccc3)cc2)cc1	RAM inhibit 8.9
N#Cc1nc(COc2ccc(F)cc2)oc1N1CCC(Cc2ccccc2)CC1	RAM inhibit 9.9
COc1ccc(OCCNc2cc(N3CCOCC3)ccc2[N+](=O)[O-])cc1	none
Cc1ccc(S(=O)(=O)Oc2ccccc2/C=N/NC(N)=S)cc1	RAM inhibit 9.1
COc1ccc(/C=C2\C(=O)ON=C2c2cccc([N+](=O)[O-])c2)cc1	none (no result: Yeast lifespan up, BB579 growth dn, sdo1 growth)
CC(C)C(c1nnnn1Cc1ccccc1)N1CCN(Cc2ccc3c(c2)OCO3)CC1 (stereo not drawn)	Yeast lifespan up 64.7
Cc1cc2ccccn2c1C(=O)Nc1cccc(Cl)c1	none (no result: Yeast lifespan up, BB579 growth dn, sdo1 growth)
O=C(/C(=C/O)N=Nc1ccccc1)c1ccncc1	BB579 growth dn 88 (no result: RAM inhibit)
CCOc1ccc(/C=C/C(=O)Nc2cccc(C(C)=O)c2)cc1	RAM inhibit 9.7
O=c1c(Cl)c(Nc2cccc(Cl)c2)cnn1-c1nc2ccccc2s1	none
